The record followed here is ChEMBL document CHEMBL3822433, “Discovery of N-(3-fluoro-4-methylsulfonamidomethylphenyl)urea as a potent TRPV1 antagonistic template” (Bioorg Med Chem Lett, 2016).

SMILES strings stand for the structures.

Type in all cases: cell-based
In assay [1] the target is T1, Transient receptor potential cation channel subfamily V member 1 (Homo sapiens, UniProt Q8NER1). The assay can be described thus: Displacement of [3H]-resiniferatoxin from human TRPV1 expressed in CHO cells incubated for 60 mins by scintillation counting analysis. The procedure, abridged: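 Competition binding against [3H]-resiniferatoxin using human TRPV1 heterologously expressed in CHO cells; Ki reported. Mean ± SEM of at least three experiments.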
T1 sequence (Q8NER1 whole entry): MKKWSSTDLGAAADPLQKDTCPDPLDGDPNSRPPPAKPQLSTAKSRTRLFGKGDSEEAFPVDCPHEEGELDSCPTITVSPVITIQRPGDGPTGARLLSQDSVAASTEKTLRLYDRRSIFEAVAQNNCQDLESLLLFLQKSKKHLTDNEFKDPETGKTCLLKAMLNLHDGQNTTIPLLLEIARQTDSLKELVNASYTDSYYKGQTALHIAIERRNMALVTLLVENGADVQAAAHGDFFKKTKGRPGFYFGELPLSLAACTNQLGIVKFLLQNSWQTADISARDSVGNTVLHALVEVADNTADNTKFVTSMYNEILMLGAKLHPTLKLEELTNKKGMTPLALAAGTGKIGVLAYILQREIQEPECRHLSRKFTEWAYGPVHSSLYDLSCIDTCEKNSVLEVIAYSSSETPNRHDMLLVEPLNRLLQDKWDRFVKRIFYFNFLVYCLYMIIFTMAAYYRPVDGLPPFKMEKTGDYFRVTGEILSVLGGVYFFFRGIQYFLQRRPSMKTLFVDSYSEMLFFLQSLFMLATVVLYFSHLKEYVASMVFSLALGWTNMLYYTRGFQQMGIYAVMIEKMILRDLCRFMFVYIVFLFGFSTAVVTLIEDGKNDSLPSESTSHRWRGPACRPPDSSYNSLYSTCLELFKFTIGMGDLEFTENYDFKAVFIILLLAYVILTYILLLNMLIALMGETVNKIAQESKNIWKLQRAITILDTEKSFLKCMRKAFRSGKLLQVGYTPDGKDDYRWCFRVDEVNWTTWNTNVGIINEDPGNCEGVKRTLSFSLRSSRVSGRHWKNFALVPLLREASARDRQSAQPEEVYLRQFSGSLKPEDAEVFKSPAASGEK

The target in assay [2] is T1, Transient receptor potential cation channel subfamily V member 1. The experiment in a line: Agonist activity at human TRPV1 expressed in CHO cells assessed as 45Ca2+ uptake incubated for 5 mins by liquid scintillation counting analysis. An outline of the steps: (§1)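 Human TRPV1 heterologously expressed in CHO cells; 45Ca2+ uptake measured. Maximal response defined with saturating capsaicin (1 μM). Mean ± SEM of at least three experiments. Where shown, % agonism refers to test concentrations of 3–30 μM.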

The target is the same in assay [3]. The experiment in a line: Antagonist activity at human TRPV1 expressed in CHO cells assessed as inhibition of capsaicin-induced 45Ca2+ uptake incubated for 5 mins by liquid scintillation counting analysis.
For assay [4] the target is unchanged. The experiment in a line: Antagonist activity at human TRPV1 expressed in CHO cells assessed as inhibition of capsaicin-induced 45Ca2+ uptake preincubated for 30 mins prior to capsaicin challenge measured after 5 mins by liquid scintillation counting analysis. The procedure, abridged:
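CHO cells heterologously expressing human TRPV1 were given a 30 min pre-incubation with antagonist before challenge with capsaicin (30 nM). Capsaicin-stimulated 45Ca2+ uptake was read out, and Ki(ant) was derived from dose-dependent inhibition, allowing for competition with capsaicin. Values are mean ± SEM, with n ≥ 3 experiments.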

The target is the same in assay [5]. The assay can be described thus: Antagonist activity at human TRPV1 expressed in CHO cells assessed as inhibition of capsaicin-induced 45Ca2+ uptake preincubated for 15 mins prior to capsaicin challenge measured after 5 mins by liquid scintillation counting analysis. The procedure, abridged:
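Human TRPV1 heterologously expressed in CHO cells; cells pre-incubated with antagonist for 15 min, then challenged with capsaicin (30 nM) and 45Ca2+ uptake measured. Dose-dependent inhibition was used to derive Ki(ant), correcting for capsaicin–antagonist competition. Values are mean ± SEM of at least three experiments.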

For assay [6] the target is unchanged. The experiment in a line: Agonist activity at human TRPV1 expressed in CHO cells assessed as 45Ca2+ uptake at 3 to 30 uM incubated for 5 mins by liquid scintillation counting analysis. An outline of the steps: as §1
Assay [7] shares this target. The assay can be described thus: Antagonist activity at human TRPV1 expressed in CHO cells assessed as inhibition of capsaicin-induced 45Ca2+ uptake at 3 to 30 uM incubated for 5 mins by liquid scintillation counting analysis.

In the case of `CC1CCN(c2nc(C(F)(F)F)ccc2CNC(=O)Nc2ccc(NS(C)(=O)=O)c(F)c2)CC1`, the inhibition constant Ki in assay [1] worked out at 83 nM; in assay [3], 149 nM. In addition, the EC50 result in assay [2] is listed as “Not Active”.
`CC1CCN(c2nc(C(F)(F)F)ccc2CNC(=O)[C@@H](C)c2ccc(NS(C)(=O)=O)c(F)c2)CC1`: in assay [2], the EC50 entry was “Not Active”.
Take `CC1CCN(c2nc(C(F)(F)F)ccc2CNC(=O)Nc2ccc(CNS(C)(=O)=O)c(F)c2)CC1`: the Ki in assay [1] is 6.77 nM; in assay [3] it was 12.5 nM. Moreover, in assay [2], the EC50 entry is recorded as “Not Active”.
The corresponding values for `CC1CCN(c2nc(C(F)(F)F)ccc2CNC(=O)NC(C)c2ccc(NS(C)(=O)=O)c(F)c2)CC1` (stereo unspecified) are 31.6 nM, 28.1 nM and “Not Active”.
With `CC1CCN(c2nc(C(F)(F)F)ccc2CCNC(=O)C(C)c2ccc(NS(C)(=O)=O)c(F)c2)CC1` (stereo unspecified), the Ki in assay [1] is 54 nM; in assay [3], 95 nM. Also, in assay [2], the EC50 entry was “Not Active”.
On to `CC1CCN(c2nc(C(F)(F)F)ccc2CNC(=O)C(C)c2ccc(NS(C)(=O)=O)c(F)c2)CC1` (stereo unspecified), for which the EC50 entry in assay [2] was “Not Active”.
With `CC1CCN(c2nc(C(F)(F)F)ccc2CNC(=O)C(C)c2ccc(CNS(C)(=O)=O)c(F)c2)CC1` (stereo unspecified), the Ki in assay [1] was 230 nM; in assay [3], 27.6 nM. Besides, the EC50 entry in assay [2] is recorded as “Not Active”.
In the case of `CC1CCN(c2nc(C(F)(F)F)ccc2CNC(=O)N(C)c2ccc(NS(C)(=O)=O)c(F)c2)CC1`, the Ki in assay [1] was 1160 nM; in assay [3] it was 59 nM. In addition, in assay [2], the EC50 result is reported as “Not Active”.
Take `CC1CCN(c2nc(C(F)(F)F)ccc2CNC(=O)NCc2ccc(CNS(C)(=O)=O)c(F)c2)CC1`: the Ki in assay [1] was 410 nM; in assay [3], 199 nM. Moreover, in assay [2], the EC50 entry is on record as “Not Active”.
In the case of `CC1CCN(c2nc(C(F)(F)F)ccc2CNC(=O)NCc2ccc(NS(C)(=O)=O)c(F)c2)CC1`, the EC50 entry in assay [2] is “Not Active”.
Take `Cc1cccc(N(C(=O)NCc2ccc(C(F)(F)F)nc2N2CCC(C)CC2)c2ccc(NS(C)(=O)=O)c(F)c2)c1`: the values for the inhibition constant (Ki) in assay [1], in assay [4] and in assay [5] were 490 nM, 860 nM and 2200 nM, respectively. Further, the EC50 result in assay [2] is “Not Active”.
Turning to `CC1CCN(c2nc(C(F)(F)F)ccc2CCNC(=O)Nc2ccc(NS(C)(=O)=O)c(F)c2)CC1`, the affinity in assay [1], expressed as Ki, was 210 nM. Also, in assay [6], the Activity turned out to be 29%. Also, the inhibition in assay [7] is 49%.

By Ki is commonly meant the equilibrium dissociation constant of an inhibitor or competing ligand from its target. By inhibition is commonly meant how much of the control response was suppressed.
